The results in this text go back to ChEMBL document CHEMBL4316598, “Synthesis, antiproliferative and apoptosis induction potential activities of novel bis(indolyl)hydrazide-hydrazone derivatives” (Bioorg Med Chem, 2019).

In assay [1] the test system is MCF7. Nature of the assay: Induction of apoptosis in human MCF7 cells assessed as effect on Mcl-1 long level at 1 to 3 uM after 24 hrs by Western blot analysis. It is filed as functional, cell-based. The procedure, abridged:
(§1)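 Cells were treated at 1, 3 and 5 µM for 24 h at 37 °C. Lysis was in ice-cold Triton X-100 buffer with protease and phosphatase inhibitors; nuclear proteins were extracted separately. Protein was quantified by BCA. Lysates were separated by electrophoresis, transferred to nitrocellulose and blocked in non-fat milk for 1 h. Primary antibody was applied overnight at 4 °C and secondary for 1 h at 28 °C. Detection was by enhanced chemiluminescence.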
(In general: In western blotting, separated proteins are transferred to a membrane and probed.)

Assay [2] deals with HeLa. Nature of the assay: Cytotoxicity against human HeLa cells assessed as reduction in cell viability after 4 hrs by MTT assay. It is filed as functional, cell-based. In a few lines: (§2)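 MTT: 10,000–20,000 cells/well attached for 16 h, then washed twice with serum-free RPMI. Treated with 1–200 µM for 4 h, 3 parallel runs per concentration. MTT added for 2 h; medium partly removed and isopropanol added. A590 read. Viability = (A treated − A doxorubicin)/(A medium − A doxorubicin)×100. Mean of three experiments, triplicate wells each.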
In general terms: Tetrazolium dyes change colour on reduction, which living cells bring about.

Assay [3] deals with HEK293. Nature of the assay: Cytotoxicity against HEK293 cells assessed as reduction in cell viability after 4 hrs by MTT assay. Conditions: Homo sapiens, HEK293, 4 h; read-out: IC50. It counts as cell-based, Homo sapiens. The procedure, abridged:
as §2

Assay [4] can be described thus: (§3) Cytotoxicity against human SW680 cells assessed as reduction in cell viability after 4 hrs by MTT assay. It counts as functional, cell-based.
For assay [5], the species on record is Homo sapiens. The description is as §3. It counts as functional, cell-based.
The subject of assay [6] is MCF7. In words: Induction of apoptosis in human MCF7 cells assessed as early apoptotic cells at 1 uM after 16 hrs by annexin-V FITC/propidium iodide staining based flow cytometric analysis relative to control. It is filed as functional. In a few lines:
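Cells were grown in DMEM with 10% heat-inactivated FBS at 37 °C and 5% CO₂, then plated at 500,000 cells/well in 24-well plates. They were treated from a DMSO stock (DMSO ≤0.1%) for 8, 12 or 16 h. After a PBS wash, cells were resuspended in binding buffer (10 mM HEPES pH 7.4, 2.5 mM CaCl₂, 140 mM NaCl, 0.1% BSA), stained 40 min with FITC-annexin V, then with PI, and run on the flow cytometer immediately. Values are the mean of three independent experiments.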

Assay [7] concerns HeLa. In words: Induction of ROS generation in human HeLa cells at 5 uM after 4 hrs by DCFH-DA staining-based fluorescence spectrophotometric analysis relative to control. It is filed as functional. The procedure, abridged: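 DCFH-DA ROS: HeLa or MCF-7 cells at 2×10^6/well cultured 12 h, treated 4 or 8 h; t-BHP (10 μM) is the positive control. DCFH-DA 10 μM added for 10 min at 37 °C, cells washed twice with PBS. Fluorescence read at ex 485/em 520 nm. For the NAC arm, NAC (5 mM) is added to the medium before treatment.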

The subject of assay [8] is MCF7. In words: Induction of nitric oxide production in human MCF7 cells at 5 uM measured over 8 hrs by Griess reaction based assay relative to control. It is filed as functional. In a few lines: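 Cells seeded at 2×10^6 cells/well for 12 h, then exposed to 1, 5 and 10 μM compound for 8 h at 37 °C. Culture supernatant mixed with Griess reagent (0.002% N-1-naphthyl-ethylenediamine dihydrochloride, 0.5% sulfanilic acid, 14% glacial acetic acid). Nitrite read by absorbance at 550 nm and compared with vehicle group.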
A general note: Nitrite, measured by Griess reagent, commonly stands in for NO production.

For assay [9], the system named is HeLa. Nature of the assay: Induction of nitric oxide production in human HeLa cells at 1 uM measured over 8 hrs by Griess reaction based assay relative to control. It counts as functional. In a few lines: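 Cells were plated at 2×10⁶ cells/well in 24-well plates for 12 h, then treated at 1, 5 and 10 µM for 8 h at 37 °C. Culture supernatant was mixed with Griess reagent (0.002% N-1-naphthylethylenediamine, 0.5% sulfanilic acid, 14% glacial acetic acid). Nitric oxide was quantified by absorbance at 550 nm.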

For assay [10], the system named is HeLa. In words: Effect on mitochondrial membrane potential in human HeLa cells assessed as shift change at 5 uM measured over 4 hrs by Rhodamine 123 dye-based fluorescence assay. It counts as functional, cell-based. In a few lines:
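Mitochondrial potential: HeLa or MCF-7 cells treated with 5 µM (final) for 1, 2, 4 and 8 h. Rhodamine 123 added, cells incubated 30 min at 37 °C, washed with PBS, and analysed by flow cytometry. Fluorescence histogram shift is compared with control.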

The subject of assay [11] is HeLa. In words: Induction of caspase-dependent apoptosis in human HeLa cells assessed as activation of caspase-6 at 1 to 3 uM after 24 hrs by Western blot analysis. It is filed as functional, cell-based. The procedure, abridged: as §1
Assay [12] has as its system HeLa. Nature of the assay: Induction of apoptosis in human HeLa cells assessed as change in Bcl-2 level at 1 to 3 uM after 24 hrs by Western blot analysis. It is filed as functional, cell-based. The procedure, abridged: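 Western blot: HeLa cells treated 24 h at 37 °C, lysed on ice, protein quantified by BCA. Proteins separated by electrophoresis, transferred to nitrocellulose, blocked 1 h in non-fat milk. Primary antibody (Bcl2) applied overnight at 4 °C, secondary 1 h at 28 °C, detected by enhanced chemiluminescence.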

The test system of assay [13] is HeLa. In words: Induction of apoptosis in human HeLa cells assessed as change in Bid level at 1 to 3 uM after 24 hrs by Western blot analysis. It is filed as functional, cell-based. The procedure, abridged: as §1
Assay [14] has as its system MCF7. Nature of the assay: Induction of apoptosis in human MCF7 cells assessed as up-regulation of total p53 level at 5 uM after 12 hrs by sandwich ELISA. It counts as functional, cell-based. The procedure, abridged: (§4)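 Cells were treated at 5 µM for 12, 24 and 48 h. Lysis was in ice-cold lysis buffer with 1 mM PMSF (5 min on ice), followed by three freeze-thaw cycles and a 10 min spin at 4 °C. Acetylated and total p53 were measured in the supernatant by kit sandwich ELISA, read at 450 nm. The control index is sample absorbance divided by that of untreated cells at the same time. Values are mean ± SD of triplicate experiments.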

The test system of assay [15] is HeLa. In words: Induction of apoptosis in human HeLa cells assessed as up-regulation of total p53 level at 5 uM after 12 hrs by sandwich ELISA. It is filed as functional, cell-based. The procedure, abridged:
as §4

In assay [16] the target is T1, MAP kinase p38 (Homo sapiens) (UniProt O15264+Q15759+Q16539+P53778). Nature of the assay: Activation of MAPK p38 phosphorylation in human MCF7 cells assessed as increase in ratio of phosphorylated p38 to total p38 level at 5 uM by ELISA. It counts as cell-based. The procedure, abridged:
(§5)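 Cell-based ELISA: HeLa or MCF-7 cells (20×10^3/well) grown overnight at 37 °C, 5% CO2, treated with 5 μM, then fixed and blocked. Probed with rabbit anti-total and anti-phospho P38, JNK or ERK1/2 (1:100), then HRP anti-rabbit IgG. Result is the phospho/total ratio; inhibitor arms use […], […] or SP600125. n=3.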

The target of assay [17] is T2, Mitogen-activated protein kinase; ERK1/ERK2 (Homo sapiens) (UniProt P27361+P28482). Nature of the assay: Activation of ERK1/2 phosphorylation in human MCF7 cells assessed as increase in ratio of phosphorylated ERK1/2 to total ERK1/2 level at 5 uM by ELISA. It counts as cell-based. The procedure, abridged:
as §5

In assay [18] the target is T1, MAP kinase p38 (Homo sapiens). In words: Activation of MAPK p38 phosphorylation in human HeLa cells assessed as increase in ratio of phosphorylated p38 to total p38 level at 5 uM by ELISA. It counts as cell-based. In a few lines:
as §5

The target in assay [19] is T2, Mitogen-activated protein kinase; ERK1/ERK2 (Homo sapiens). Nature of the assay: Activation of ERK1/2 phosphorylation in human HeLa cells assessed as increase in ratio of phosphorylated ERK1/2 to total ERK1/2 level at 5 uM in presence of ERK1/2 inhibitor PD98059 by ELISA. It counts as cell-based. The procedure, abridged: as §5

What is called IC50 is the concentration at which inhibition is half-maximal.

Structures are written as SMILES. The source made the active and inactive calls. The rule behind the calls is not given here.

T2 sequence (P27361 whole entry, looked up): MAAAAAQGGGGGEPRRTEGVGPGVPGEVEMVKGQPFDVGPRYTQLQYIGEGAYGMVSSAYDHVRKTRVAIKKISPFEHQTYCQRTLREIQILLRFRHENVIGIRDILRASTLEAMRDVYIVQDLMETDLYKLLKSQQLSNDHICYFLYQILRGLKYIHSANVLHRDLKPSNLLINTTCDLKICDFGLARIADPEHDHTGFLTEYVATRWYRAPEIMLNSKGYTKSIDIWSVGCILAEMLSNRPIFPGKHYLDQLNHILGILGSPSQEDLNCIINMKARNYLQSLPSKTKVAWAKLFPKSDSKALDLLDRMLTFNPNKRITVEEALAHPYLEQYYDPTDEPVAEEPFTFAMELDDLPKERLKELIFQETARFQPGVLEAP
T2 sequence (P28482 whole entry, looked up): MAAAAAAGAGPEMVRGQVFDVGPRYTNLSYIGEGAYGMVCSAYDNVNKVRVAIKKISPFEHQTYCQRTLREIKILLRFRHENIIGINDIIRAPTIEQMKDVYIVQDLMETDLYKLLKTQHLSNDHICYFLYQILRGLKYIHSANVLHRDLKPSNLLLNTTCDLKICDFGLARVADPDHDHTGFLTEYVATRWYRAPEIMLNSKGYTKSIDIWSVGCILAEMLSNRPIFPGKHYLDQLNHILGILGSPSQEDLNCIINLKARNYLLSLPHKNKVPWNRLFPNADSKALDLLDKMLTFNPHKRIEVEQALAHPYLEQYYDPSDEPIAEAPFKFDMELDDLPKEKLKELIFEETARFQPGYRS

As to `Cn1cc(/C=N\NC(=O)c2cn(C)c3ccc(Br)cc23)c2ccccc21`, the result in assay [1], in assay [11], in [12], in [13] and in assay [19] was inactive. The Activity result is “Dose-dependent effect” in [2]; “Dose-dependent effect” in assay [5]; 16.41% in assay [6]; 29.9% in [7]; 48.9% in [8]; 29.8% in [9]. Further, the IC50 was 1690 nM in assay [2] (Homo sapiens, HeLa, 4 h, read-out: IC50); over 200000 nM in assay [3]; 2770 nM in [4]. Moreover, the outcome in [10], in assay [14], in assay [15], in assay [16], in [17] and in assay [18] was Active.
